The list is not random: actives were taken first. Their share in the collection is about 1.7%.
Dynein cargo inh: inhibitors of GR-EGFP nuclear translocation, primary screen, dynein cargo transport inhibitor project, imaging, high-content, 3617.4 mouse cells; test concentration mostly 20 µM; stimulated with dexamethasone, 1 µM; hits give low values; z-score, hits read low; 220,000 compounds, 0.47% hits; AID 1381, 2008;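 active = plate z-score of nuclear minus cytoplasmic receptor signal below a set negative limit, without overly bright fluorescence or cell loss, cut at about -3.5 in these data, passing the limit was not always enough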;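 note: z-score of nuclear minus cytoplasmic ring GR-EGFP intensity difference per well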
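Buffer or medium: tetracycline-free induction medium containing charcoal-stripped FBS / Reagent: dexamethasone agonist, 1.0 µM final, for 30 min / Technique: automated 10x imaging of fixed Hoechst-stained cells / Times: induction 48 h, compound 1 h, agonist 30 min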
EP2 modulator: EP2 receptor modulators, cAMP readout, primary screen, cell-based, HTRF cAMP, PGE2 stimulation | Prostaglandin E2 receptor EP2 subtype (Homo sapiens), P43116 | EP2-expressing cells, cAMP HTRF FRET, PGE2 co-stimulation | induction, % at 25 µM | 260,000 compounds, 0.83% hits | AID 940, 2007;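 active = compounds whose cAMP rise, as percent of the full-agonist control response, exceeds 60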;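 note: rat C6 glioma line stably carrying human EP2 under a CMV promoter; the protocol text gives 20 µM as final concentration; 100% = response of wells given 1 µM PGE2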
Target sequence (P43116 whole entry, looked up): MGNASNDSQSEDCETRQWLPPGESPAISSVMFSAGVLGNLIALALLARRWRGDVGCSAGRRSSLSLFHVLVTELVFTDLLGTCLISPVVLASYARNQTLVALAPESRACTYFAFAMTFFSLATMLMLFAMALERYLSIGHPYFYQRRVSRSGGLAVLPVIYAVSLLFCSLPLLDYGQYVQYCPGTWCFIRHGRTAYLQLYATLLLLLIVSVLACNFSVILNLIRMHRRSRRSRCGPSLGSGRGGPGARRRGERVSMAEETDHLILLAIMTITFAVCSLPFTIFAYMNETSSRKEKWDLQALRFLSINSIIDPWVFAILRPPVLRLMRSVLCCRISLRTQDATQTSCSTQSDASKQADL
EP2 antag: human EP2 receptor antagonists, primary screen, TR-FRET cAMP, C6 glioma cells; 260,000 compounds, 0.52% hits; inhibition, % at 25 µM; AID 1422, 2008; C6 glioma cells expressing human EP2; cells stimulated with saturating PGE2; Prostaglandin E2 receptor EP2 subtype (Homo sapiens), P43116;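 active = percent inhibition above 40 after rounding to a whole number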;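 note: rat C6 glioma host cells with rolipram phosphodiesterase inhibitor present; the protocol text gives 20 µM as final concentration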
Hsp70 activator: Hsp70 transcriptional activators, primary screen, cell-based, HeLa, Hsp70 promoter luciferase, luminescence, 10 µM; HeLa Hsp70 promoter luciferase reporter; scaled: vehicle 0, proteasome-inhibitor control 100%; activation, % at 10 µM; 200,000 compounds, 0.04% hits;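 active = activation above the mean across all tested compounds plus 3 SD, cutoff set per campaign, cut at about 5.5% in these data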;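 note: 100% = MG132 at 30 µM as the positive control and 0% = DMSO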
EP2 cAMP induct: cAMP induction in EP2, EP4, beta2-AR and parental cells, confirmation, counter-screen for EP2 modulator project, cell-based, five parallel assays, C6 glioma, HEK293 | cAMP HTRF induction; plus low (about EC15) PGE2 agonist | 1,300 compounds, 47% hits | calls only at 20 µM (by protocol) | shares compounds with EP2 modulator | AID 1080, 2008;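 active = cAMP induction above 50% in the main assay while under 30% in all four parallel counter assays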;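 note: rat C6 glioma cells stably expressing human EP2 receptor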
An asterisk follows results filed as active.

Screening COC(=O)c1c(NC(=O)Cc2cccs2)sc2c1CCC(C)C2 (configuration not stated) returned Dynein cargo inh 1.9, EP2 modulator 51, EP2 antag 22, Hsp70 activator 0 and EP2 cAMP induct inactive.
`O=C(COC(=O)c1ccco1)NCCc1ccccc1` gave EP2 modulator -6 and EP2 antag 12.
For CC(C)(C)C1CCc2c(sc3nc(SCC(=O)N4CCOCC4)[nH]c(=O)c23)C1 (configuration not stated) the results were EP2 modulator 17 and EP2 antag 11.
CC1(C)C=Cc2c(c3c(c4c(=O)c(-c5ccc(O)cc5)coc24)OC(C)(C)CC3)O1 was read as Dynein cargo inh -0.41, EP2 modulator 60, EP2 antag 13, Hsp70 activator 0 and EP2 cAMP induct inactive.
Screening COCC(=O)N(C)c1nnc(-c2cnc(C)cn2)s1 returned Dynein cargo inh -0.26, EP2 modulator 71*, EP2 antag 17, Hsp70 activator 0 and EP2 cAMP induct inactive.
For C=CCn1c(SCc2c(C)noc2C)nc2sc(C)c(C)c2c1=O the results were Dynein cargo inh -0.91, EP2 modulator 62*, EP2 antag 8, Hsp70 activator 0 and EP2 cAMP induct active.
`COC(=O)C(C)Sc1ncnc2c1nnn2-c1ccc(F)cc1` (configuration not stated) gave Dynein cargo inh -1.3, EP2 modulator 56, EP2 antag -2, Hsp70 activator 0 and EP2 cAMP induct inactive.
`CCN(CC)C(=O)N1CCC(c2ncncc2-c2ccncc2)CC1` gave EP2 modulator -35.
CC(=O)Nc1cccc(C(=O)/C=C/c2ccc(Br)cc2)c1 was read as Dynein cargo inh -2.7, EP2 modulator -17, EP2 antag 13 and Hsp70 activator 0.
Screening N#Cc1cc(-c2ccccc2)[nH]c1-c1nccc2ccccc12 returned Dynein cargo inh 0.2, EP2 modulator 10 and EP2 antag 17.
For CCOC(=O)C(C)Sc1nc(-c2ccccc2)nc2ccccc12 (configuration not stated) the results were Dynein cargo inh 0.51, EP2 modulator 87*, EP2 antag 3, Hsp70 activator 0 and EP2 cAMP induct active.
`CCC(=O)N1N=C(c2ccccc2)CC1c1ccc([N+](=O)[O-])cc1` (configuration not stated) gave Dynein cargo inh -1, EP2 modulator 48, EP2 antag 12 and Hsp70 activator 0.
`CCOC(=O)c1sc2nccc(N(C)C)c2c1N=CNOCc1ccccc1` gave Dynein cargo inh 0.54, EP2 modulator 74*, EP2 antag 10, Hsp70 activator 0 and EP2 cAMP induct active.
`COC(=O)c1cc2occc2n1Cc1cccc(C)c1` gave Dynein cargo inh 0.97, EP2 modulator 76*, EP2 antag 3, Hsp70 activator 0 and EP2 cAMP induct active.
For O=C(CS(=O)(=O)Cc1ccccc1)Nc1ccc(S(=O)(=O)N2CCCCC2)cc1 the results were EP2 modulator -11 and EP2 antag 9.
CCC(=O)N(CC)c1nc(-c2cc(OC)ccc2OC)cs1 was read as Dynein cargo inh -0.43, EP2 modulator 78*, EP2 antag 7, Hsp70 activator 0 and EP2 cAMP induct active.
For Nc1cccc2nsnc12 the results were Dynein cargo inh -1.8, EP2 modulator -22 and EP2 antag 9.
Screening O=C(c1ccc(F)cc1)C1CCN(C(=S)NCCCN2CCOCC2)CC1 returned EP2 modulator 1 and EP2 antag 9.
`Cc1ccc(-n2c(=S)[nH]c3c(oc4ccccc43)c2=O)cc1C` gave Dynein cargo inh -0.97, EP2 modulator 74*, EP2 antag 16, Hsp70 activator 0 and EP2 cAMP induct inactive.
`CCN1CCc2c(sc(NC(=O)CN3C(=O)c4ccccc4C3=O)c2C(N)=O)C1` gave Dynein cargo inh -0.28, EP2 modulator 10, EP2 antag 1 and Hsp70 activator 0.
Screening Fc1ccc(Br)cc1C1C=C(c2ccc(Br)s2)Nc2ncnn21 (configuration not stated) returned Dynein cargo inh 0.061, EP2 modulator -39, EP2 antag 21 and Hsp70 activator 0.
For COC(=O)c1nn(-c2ccc(OC)cc2)c(=O)cc1O the results were Dynein cargo inh -0.76, EP2 modulator -8, EP2 antag 4 and Hsp70 activator 0.
`S=C1NCCc2ccc(Cl)cc2C1c1ccccc1` (configuration not stated) gave Dynein cargo inh -0.39, EP2 modulator 75*, EP2 antag 7, Hsp70 activator 0 and EP2 cAMP induct active.
For Cc1sc2ncnc(SCc3ccco3)c2c1C the results were Dynein cargo inh -0.19, EP2 modulator 64*, EP2 antag 9, Hsp70 activator 0 and EP2 cAMP induct active.
`CCOC(=O)C1CCN(c2c(C(=O)c3ccccc3)cnc3ccc(CC)cc23)CC1` gave Dynein cargo inh -0.95, EP2 modulator 77*, EP2 antag 5, Hsp70 activator 0 and EP2 cAMP induct inactive.
Screening COC(=O)c1cc(Br)c(=O)n(-c2nccs2)c1 returned Dynein cargo inh 0.21, EP2 modulator 65*, EP2 antag 25, Hsp70 activator -1 and EP2 cAMP induct inactive.
COc1cc(OC)c2c(=O)cc(-c3ccccc3)oc2c1 was read as Dynein cargo inh 0.65, EP2 modulator -6 and Hsp70 activator 0.
Screening O=S(=O)(O)c1cc(S(=O)(=O)O)c2c(N=Nc3cccc4ccccc34)c(O)ccc2c1 returned EP2 modulator 7 and EP2 antag 36.
`O=C(c1ccccc1)c1cnc2ccc(Cl)cc2c1N1CCOCC1` gave Dynein cargo inh -0.26, EP2 modulator 17, EP2 antag 8 and Hsp70 activator 0.
Screening Cc1ccc(NC(=O)/C(=C/c2cccc(Br)c2)NC(=O)c2ccco2)cc1 returned Dynein cargo inh 1.7, EP2 modulator 13, EP2 antag 4 and Hsp70 activator 0.
`CC1=NN(c2ccc(S(=O)(=O)O)cc2)C(=O)/C1=C\c1ccc(Cl)cc1` gave EP2 modulator 50, EP2 antag 43* and EP2 cAMP induct inactive.

Compound activity: PubChem, several laboratories
